Experimental data taken from ChEMBL document CHEMBL1151799, “Trace amine-associated receptor 1 (TAAR1) is activated by amiodarone metabolites” (Bioorg Med Chem Lett, 2008).
The source made the active and inactive calls. No cut-off for these calls is given here.

These molecules were tested against Trace amine-associated receptor 1 (Rattus norvegicus) (UniProt Q923Y9) (assay: Antagonist activity at rat TAAR1 expressed in HEK293 cells assessed as intracellular cAMP level at 10 uM after 1 hr).
Format: functional, cell-based
In short: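 Stably rTAAR1-transfected HEK293 cells were harvested in Krebs-Ringer-Hepes buffer and incubated in it with 133 µM IBMX, 1 h at 37 °C. Test compound at 10 µM was given in competition with the agonist T1AM at 33 nM. Intracellular cAMP was read. At least three separate experiments, each in triplicate.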

Sequence of Trace amine-associated receptor 1 (Rattus norvegicus) (Q923Y9 whole entry): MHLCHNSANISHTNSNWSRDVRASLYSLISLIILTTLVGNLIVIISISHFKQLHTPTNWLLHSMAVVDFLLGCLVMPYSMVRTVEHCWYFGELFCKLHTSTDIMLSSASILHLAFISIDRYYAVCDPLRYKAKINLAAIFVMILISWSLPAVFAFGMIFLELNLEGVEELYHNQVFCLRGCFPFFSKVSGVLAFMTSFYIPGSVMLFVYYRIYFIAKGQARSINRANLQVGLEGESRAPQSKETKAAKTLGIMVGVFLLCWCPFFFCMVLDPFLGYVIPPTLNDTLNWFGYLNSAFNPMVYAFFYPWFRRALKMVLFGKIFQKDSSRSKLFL

Q: Which Activity does the source give for `CCCCc1oc2ccccc2c1C(=O)c1ccc(OCCN(CC)CC)c(I)c1` here?
A: The Activity was “inactive”.

Q: For `CCCCc1oc2ccccc2c1C(=O)c1ccc(OCCN(CC)CC)cc1`, which Activity is on record?
A: Its Activity is “inactive”.

Q: `CCCCc1oc2ccccc2c1C(=O)c1ccc(OCCNCC)c(I)c1` was tested. Which Activity did it give?
A: Its Activity is “inactive”.

Q: For `CCCCc1oc2ccccc2c1C(=O)c1cc(I)c(OCCNCC)c(I)c1`, which Activity is on record?
A: The Activity was “inactive”.

Each molecule was assayed against Trace amine-associated receptor 1 (Rattus norvegicus) (UniProt Q923Y9) (assay: Agonist activity at rat TAAR1 expressed in HEK293 cells assessed as intracellular cAMP level at <=10 uM after 1 hr).
Format: functional, cell-based
In short: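 HEK293 cells stably transfected with rTAAR1 (empty pcDNA3 vector cells as control) were harvested in Krebs-Ringer-Hepes buffer (KRH), then incubated in KRH with 133 µM IBMX plus test compound, forskolin (10 µM) or vehicle (DMSO) for 1 h at 37 °C. Intracellular cAMP was read. Tested at 10 µM or below. At least three separate experiments, each in triplicate.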

Q: For `CCCCc1oc2ccccc2c1C(=O)c1cc(I)c(OCCN)c(I)c1`, which Activity is on record?
A: Its Activity is “Active”.

Q: Which Activity does the source give for `CCCCc1oc2ccccc2c1C(=O)c1ccc(OCCN)c(I)c1` here?
A: The Activity was “Active”.

Q: How did the Activity turn out when `CCCCc1oc2ccccc2c1C(=O)c1ccc(OCCNCC)cc1` was run?
A: Its Activity is “Active”.

Q: Which Activity does the source give for `CCCCc1oc2ccccc2c1C(=O)c1ccc(OCCN)cc1` here?
A: The Activity was “Active”.

The molecules below were run against Trace amine-associated receptor 1 (Rattus norvegicus, UniProt Q923Y9) (assay: Agonist activity at rat TAAR1 expressed in HEK293 cells assessed as intracellular cAMP level).
Sequence of Trace amine-associated receptor 1 (Q923Y9 whole entry): as above
Format: functional, cell-based
In short: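 HEK293 cells stably transfected with rat TAAR1, with empty pcDNA3 vector cells as control, were harvested in Krebs-Ringer-Hepes buffer. They were incubated in the same buffer with 133 µM IBMX plus test compound, 10 µM forskolin or DMSO vehicle for 1 h at 37 °C. Results are mean ± SEM of at least three separate experiments, each run in triplicate.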

Q: Which EC50 does the source give for `CCCCc1oc2ccccc2c1C(=O)c1cc(I)c(OCCN)c(I)c1` here?
A: Its EC50 is 1000 nM.
